Active and inactive are the calls of the source. The calls are words filed in the database; no cut-off is given here.
Assays:
[1] = Alkylating activity in 0.2 M acetate buffer of pH 5.6 at 0.1 to 1 mM after 4 hrs by spectrophotometry relative to chlorambucil; type: physicochemical; details: pH 5.6, 4 h, 1000 µM
How it was run: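 Each compound at 0.1–1.0 mM in 50% (v/v) acetone/ethanol is added to 0.2 M acetate buffer pH 5.6 with 5% (w/v) p-nitrobenzyl pyridine in acetone and incubated 4 h at 37 °C. Colour is then developed with 25% (v/v) 3-amino-1-propanol in tert-butanol and absorbance read at 560 nm.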

WiDr [2] = assay: Cytotoxicity against human WiDr cells after 5 days by MTT assay; type: functional, cell-based; details: 120 h
How it was run: (§1)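 Cells are grown in RPMI with 2 mM L-glutamine and 10% FBS and seeded at 400–1000 per well. They get doubling dilutions of drug, each dose in triplicate, for five days at 37 °C, 5% CO2, humidified. MTT at 3 mg/ml is added for 3 h, and formazan is dissolved in DMSO and read at 540 nm minus 620 nm. % growth inhibition is taken against control wells and IC50 calculated.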

MCF7 [3] = assay: Cytotoxicity against human MCF7 cells expressing estrogen and progesterone receptor after 5 days by MTT assay; type: functional, cell-based; details: MCF7, 120 h; how it was run: as §1
A-375 [4] = assay: Cytotoxicity against human A375 cells after 5 days by MTT assay; type: functional, cell-based; details: A-375, 120 h; how it was run: as §1
Daoy [5] = assay: Cytotoxicity against human DaOY cells after 5 days by MTT assay; type: functional, cell-based; details: 120 h; how it was run: as §1
[6] = Chemical stability in phosphate buffer saline assessed as half life by HPLC analysis; type: physicochemical
How it was run: (§2)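 Esters are stored in phosphate buffered saline at 37 °C. Stability is followed over forty-five days by RP-HPLC (C18, acetic acid/acetonitrile pH 5.2, 1.2 ml/min, UV 254 nm), supported by infrared spectroscopy.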

NCI-H460 [7] = assay: Cytotoxicity against human H460 cells after 5 days by MTT assay; type: functional, cell-based; details: NCI-H460, 120 h; how it was run: as §1
MDA-MB-468 [8] = assay: Cytotoxicity against human MDA-MB-468 cells transfected with NAD(P)H: quinone oxidoreductase NQO1 after 5 days by MTT assay; type: functional, cell-based; details: MDA-MB-468, 120 h; how it was run: as §1
[9] = Partition coefficient, log P after 1 hr by UV spectroscopy; type: physicochemical; details: octanol/water
How it was run: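 Compound is shaken in n-octanol/water for 1 h at 20 °C, then spun 10 min at 3600 g and the phases separated. Original and shaken solutions are diluted to 0.8 mg% and compared by UV spectroscopy at 200–400 nm. Log P is calculated by the Leo method.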

[10] = Cytotoxicity against human OVCA3 cells after 5 days by MTT assay; type: functional, cell-based; details: OVCA3, 120 h; how it was run: as §1
MDA-MB-468 [11] = assay: Cytotoxicity against human MDA-MB-468 cells […] after 5 days by MTT assay; type: functional, cell-based; details: MDA-MB-468, 120 h; how it was run: as §1
[12] = Chemical stability assessed as rate of hydrolysis after 24 hrs by HPLC analysis in presence of pig liver esterase; type: physicochemical; details: read-out: Activity
How it was run: (§3)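 Porcine liver esterase is preincubated about 15 min at 37 °C in phosphate buffer pH 7.4, then ester is added. Aliquots are taken at set times, quenched with an equal volume of acetonitrile, vortexed and spun 10 min at 11,600 g. Samples are run on RP-HPLC (C18, 2% acetic acid/acetonitrile pH 5.2, 1.2 ml/min, 254 nm). The zero reaction is ester in buffer alone for 15 min.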

[13] = Metabolic stability in human plasma assessed as rate of hydrolysis after 24 hrs; type: ADME, cell-free; details: read-out: Activity
How it was run: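 Ester stock is made in absolute ethanol and added to freshly prepared human plasma with PBS, then incubated at 37 °C. Samples are mixed with an equal volume of mobile phase, spun 20 min at 11,600 g, and the supernatant is diluted in mobile phase for RP-HPLC.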

MDA-MB-468 [14] = assay: Ratio of IC50 for […] human MDA-MB-468 cells transfected with NAD(P)H: quinone oxidoreductase NQO1 to IC50 for human MDA-MB-468 cells […]; type: functional
[15] = Chemical stability assessed as rate of hydrolysis after 2 hrs by HPLC analysis in presence of pig liver esterase; type: physicochemical; details: read-out: Activity; how it was run: as §3
[16] = Metabolic stability in rat blood assessed as half life; type: ADME, tissue-based
[17] = Metabolic stability in rat liver assessed as half life; type: ADME, tissue-based
[18] = Chemical stability in phosphate buffer saline at pH 7.4 assessed as compound degradation by HPLC analysis; type: physicochemical; details: read-out: Activity; how it was run: as §2
MCF7 [19] = assay: Cytotoxicity against human MCF7 cells expressing estrogen and progesterone receptor at < 100 uM after 5 days by MTT assay; type: functional, cell-based; how it was run: as §1
OVCA3 = assay: Cytotoxicity against human OVCA3 cells at < 100 uM after 5 days by MTT assay; type: functional, cell-based; how it was run: as §1
Daoy [20] = assay: Cytotoxicity against human DaOY cells at < 100 uM after 5 days by MTT assay; type: functional, cell-based; how it was run: as §1
MDA-MB-468 [21] = assay: Cytotoxicity against human MDA-MB-468 cells […] at < 100 uM after 5 days by MTT assay; type: functional, cell-based; how it was run: as §1
A-375 [22] = assay: Cytotoxicity against human A375 cells at < 100 uM after 5 days by MTT assay; type: functional, cell-based; how it was run: as §1
NCI-H460 [23] = assay: Cytotoxicity against human H460 cells at < 100 uM after 5 days by MTT assay; type: functional, cell-based; how it was run: as §1
MDA-MB-468 [24] = assay: Cytotoxicity against human MDA-MB-468 cells transfected with NAD(P)H: quinone oxidoreductase NQO1 at < 100 uM after 5 days by MTT assay; type: functional, cell-based; how it was run: as §1
WiDr [25] = assay: Cytotoxicity against human WiDr cells at < 100 uM after 5 days by MTT assay; type: functional, cell-based; how it was run: as §1

SMILES	Activity [1] [%]	IC50 (WiDr [2]) [µM]	IC50 (MCF7 [3]) [µM]	IC50 (A-375 [4]) [µM]	IC50 (Daoy [5]) [µM]	IC50 (NCI-H460 [7]) [µM]	IC50 (MDA-MB-468 [8]) [µM]	logP at 1 h [9]	IC50 [10] [µM]	IC50 (MDA-MB-468 [11]) [µM]	metabolised at 24 h [12] [%]	metabolised at 24 h [13] [%]	Ratio IC50 (MDA-MB-468 [14])	metabolised at 2 h [15] [%]	other results
O=C(O)CCCc1ccc(N(CCCl)CCCl)cc1 [CHLORAMBUCIL]	> 100	7.13	4.5	2.58	1.36	2.19	0.79	3.8	8.92	0.65					half-life [6]: 1 h
C[C@]12CC[C@H](OC(=O)CCCc3ccc(N(CCCl)CCCl)cc3)CC1=CC[C@@H]1[C@@H]2CC[C@]2(C)C(=O)CC[C@@H]12	70	> 100	72.5	61.4	19.6	11.8	11.8	> 8	82.5	5.48	83	51	1.5	24	
CC(C)(C)OC(=O)CCCc1ccc(N(CCCl)CCCl)cc1 [CHLORAMBUCIL TERTIARY BUTYL ESTER]															half-life [16]: 7 h; half-life [17]: 2 h
CC(=O)[C@H]1CC[C@H]2[C@@H]3CC=C4C[C@@H](OC(=O)CCCc5ccc(N(CCCl)CCCl)cc5)CC[C@]4(C)[C@H]3CC[C@]12C	18	86.3	90	74.2	41.9	36.2	20.5	> 8	88.8	10.3	83	37	2	24	
CC(=O)[C@H]1CC[C@H]2[C@@H]3CC=C4C[C@@H](OC(=O)CCCc5ccc(N(CCCl)CCCl)c([N+](=O)[O-])c5)CC[C@]4(C)[C@H]3CC[C@]12C	4	> 100	68.3	> 100	> 100	> 100	32.6	> 8	> 100	19.3	83	37	2	24	degraded [18]: 48%
C[C@]12CC[C@H](O)CC1=CC[C@@H]1[C@@H]2CC[C@]2(C)C(=O)CC[C@@H]12															Activity (MCF7 [19]): inactive; Activity (OVCA3): inactive; Activity (Daoy [20]): inactive; Activity (MDA-MB-468 [21]): inactive; Activity (A-375 [22]): inactive; Activity (NCI-H460 [23]): inactive; Activity (MDA-MB-468 [24]): inactive; Activity (WiDr [25]): inactive
C[C@]12CC[C@H](OC(=O)CCCc3ccc(N(CCCl)CCCl)c([N+](=O)[O-])c3)CC1=CC[C@@H]1[C@@H]2CC[C@]2(C)C(=O)CC[C@@H]12	8	> 100	> 100	> 100	> 100	> 100	10.6	> 8	> 100	7.25	83	51	1.5	24	degraded [18]: 46%
O=C(O)CCCc1ccc(N(CCCl)CCCl)c([N+](=O)[O-])c1	38	13	23	9.46	5.3	9.53	3.75	3.7	15.6	1.16					
CC(=O)[C@H]1CC[C@H]2[C@@H]3CC=C4C[C@@H](O)CC[C@]4(C)[C@H]3CC[C@]12C															Activity (MCF7 [19]): inactive; Activity (OVCA3): inactive; Activity (Daoy [20]): inactive; Activity (MDA-MB-468 [21]): inactive; Activity (A-375 [22]): inactive; Activity (NCI-H460 [23]): inactive; Activity (MDA-MB-468 [24]): inactive; Activity (WiDr [25]): inactive

Source: ChEMBL document CHEMBL1152483, “To determine the cytotoxicity of chlorambucil and one of its nitro-derivatives, conjugated to prasterone and pregnenolone, towards eight human cancer cell-lines” (Eur J Med Chem, 2009)
